Holding throughout (assay type): ADME
The target in one data set is T1, PEPT1 (Rattus norvegicus, UniProt P51574).
T1 sequence (P51574 whole entry): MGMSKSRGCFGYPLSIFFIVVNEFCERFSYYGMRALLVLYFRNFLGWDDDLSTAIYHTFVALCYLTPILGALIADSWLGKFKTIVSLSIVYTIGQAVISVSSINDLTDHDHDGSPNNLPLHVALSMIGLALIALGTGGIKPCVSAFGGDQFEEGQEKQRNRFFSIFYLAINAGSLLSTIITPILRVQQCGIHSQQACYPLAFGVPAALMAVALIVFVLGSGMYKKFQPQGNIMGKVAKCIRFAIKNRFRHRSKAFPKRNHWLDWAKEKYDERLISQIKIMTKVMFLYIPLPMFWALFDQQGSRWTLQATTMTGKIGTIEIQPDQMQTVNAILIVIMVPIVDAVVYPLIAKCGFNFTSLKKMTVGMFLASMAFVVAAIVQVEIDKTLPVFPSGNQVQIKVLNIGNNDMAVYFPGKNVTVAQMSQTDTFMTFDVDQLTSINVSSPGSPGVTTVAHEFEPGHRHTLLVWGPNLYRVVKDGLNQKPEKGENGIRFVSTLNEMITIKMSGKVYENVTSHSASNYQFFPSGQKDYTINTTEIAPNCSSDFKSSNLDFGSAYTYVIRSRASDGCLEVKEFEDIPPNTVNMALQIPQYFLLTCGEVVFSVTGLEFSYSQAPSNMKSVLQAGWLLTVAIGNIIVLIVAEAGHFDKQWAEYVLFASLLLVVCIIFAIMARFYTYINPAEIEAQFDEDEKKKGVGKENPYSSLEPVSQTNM
Description: Drug uptake in Pichia pastoris GS115 expressing rat recombinant PEPT1 at 5 uM after 30 mins by dual-channel liquid scintillation counting analysis relative to vector control. Particulars: read-out: FC. An outline of the steps: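 5.0 µM radiolabelled substrate ([3H]GlySar or [14C]oseltamivir) is incubated 30 min at 24°C with induced transformants in 100 mM potassium phosphate pH 6.5. Cell-associated radioactivity is counted by scintillation after standing 24 h and normalised to OD600. Results are compared with pPIC3.5K vector-alone cells. Mean ± SE (n=6).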

Data set [1] addresses T2, Solute carrier family 15 member 1 (Mus musculus, UniProt Q9JIP7).
T2 sequence (Q9JIP7 whole entry): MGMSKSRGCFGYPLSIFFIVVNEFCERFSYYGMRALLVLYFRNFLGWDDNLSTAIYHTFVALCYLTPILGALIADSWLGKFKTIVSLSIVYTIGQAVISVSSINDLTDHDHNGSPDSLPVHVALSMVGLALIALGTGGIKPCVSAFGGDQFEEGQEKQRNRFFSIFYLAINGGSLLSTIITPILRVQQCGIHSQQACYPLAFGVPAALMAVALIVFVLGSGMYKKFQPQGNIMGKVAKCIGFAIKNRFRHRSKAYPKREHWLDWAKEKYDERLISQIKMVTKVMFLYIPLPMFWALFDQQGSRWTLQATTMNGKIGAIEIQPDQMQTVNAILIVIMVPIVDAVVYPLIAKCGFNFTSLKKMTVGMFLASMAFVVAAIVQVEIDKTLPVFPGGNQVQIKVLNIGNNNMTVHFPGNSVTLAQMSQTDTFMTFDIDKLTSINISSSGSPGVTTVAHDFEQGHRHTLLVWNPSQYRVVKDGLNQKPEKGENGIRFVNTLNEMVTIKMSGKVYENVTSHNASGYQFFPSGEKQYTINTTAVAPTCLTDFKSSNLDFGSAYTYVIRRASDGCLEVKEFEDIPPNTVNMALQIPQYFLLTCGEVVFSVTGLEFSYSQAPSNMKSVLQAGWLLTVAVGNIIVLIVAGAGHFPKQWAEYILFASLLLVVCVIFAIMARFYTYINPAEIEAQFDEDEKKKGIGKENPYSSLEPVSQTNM
Description: Drug uptake in Pichia pastoris GS115 expressing mouse recombinant PEPT1 at 5 uM after 30s by dual-channel liquid scintillation counting analysis in presence of SITS relative to control. Particulars: 0.5 min. An outline of the steps: (§1)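 [3H]GlySar 5.0 µM final, 30-s uptake at 24°C in 100 mM potassium phosphate pH 6.5, with or without a potential inhibitor at 10 mM. Cells are methanol-induced transformants. Values are vector-subtracted and expressed as percent of buffer control. Mean ± SE (n=3). ANOVA with Dunnett's test.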

Data set [2] deals with T3, Solute carrier family 15 member 1 (Homo sapiens, UniProt P46059).
T3 sequence (P46059 whole entry): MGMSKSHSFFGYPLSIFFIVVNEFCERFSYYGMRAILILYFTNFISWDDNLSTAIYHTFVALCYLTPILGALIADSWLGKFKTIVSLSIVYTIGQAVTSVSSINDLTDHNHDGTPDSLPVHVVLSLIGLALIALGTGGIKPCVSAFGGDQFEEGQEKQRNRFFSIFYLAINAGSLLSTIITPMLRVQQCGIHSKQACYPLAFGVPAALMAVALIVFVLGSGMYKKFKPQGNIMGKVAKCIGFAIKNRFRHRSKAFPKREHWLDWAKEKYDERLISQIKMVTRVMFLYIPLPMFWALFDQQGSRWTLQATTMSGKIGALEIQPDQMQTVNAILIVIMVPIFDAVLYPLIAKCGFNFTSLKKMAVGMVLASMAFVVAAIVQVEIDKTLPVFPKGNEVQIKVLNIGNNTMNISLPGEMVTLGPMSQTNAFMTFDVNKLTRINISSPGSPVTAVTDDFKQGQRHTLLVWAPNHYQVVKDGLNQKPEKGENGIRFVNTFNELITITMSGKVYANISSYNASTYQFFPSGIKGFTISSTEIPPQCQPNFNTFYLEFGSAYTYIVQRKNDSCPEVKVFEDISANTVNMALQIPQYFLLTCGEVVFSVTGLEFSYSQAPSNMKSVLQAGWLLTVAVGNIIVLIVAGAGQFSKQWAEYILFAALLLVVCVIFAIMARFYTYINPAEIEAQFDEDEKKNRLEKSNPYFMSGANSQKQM
The experiment in a line: Drug uptake in Pichia pastoris GS115 expressing human recombinant PEPT1 at 5 uM after 30s by dual-channel liquid scintillation counting analysis in presence of GlyPro relative to control. Particulars: 0.5 min. The essentials:
as §1

In data set [3] the target is T4, Solute carrier family 15 member 1 (Rattus norvegicus, UniProt P51574).
T4 sequence (P51574 whole entry): T1 sequence (P51574 whole entry)
The experiment in a line: Drug uptake in Pichia pastoris GS115 expressing rat recombinant PEPT1 at 5 uM after 30s by dual-channel liquid scintillation counting analysis in presence of cephalothin relative to control. Particulars: 0.5 min. The essentials: (§2)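 Rat PEPT1 (pPIC3.5K-rPept1) in GS115 His+Mut+ transformant, methanol-induced 20-24 hr in BMMY at 30°C, washed into 100 mM potassium phosphate pH 6.5. [3H]GlySar final 5.0 µM with inhibitor at 10 mM, 30 sec at 24°C. Counts taken by liquid scintillation after 24 hr standing. Values are vector-subtracted and given as % of buffer control. Mean ± SE, n=3.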

The target in data set [4] is T4, Solute carrier family 15 member 1. Description: Drug uptake in Pichia pastoris GS115 expressing rat recombinant PEPT1 at 5 uM after 30s by dual-channel liquid scintillation counting analysis in presence of cefazolin relative to control. Particulars: 0.5 min. An outline of the steps: as §2

Turning to `[3H]C(C(=O)O)N(C)C(=O)CN` (stereo not given), the uptake ratio at 0.5 h, 5 µM at PEPT1 is 100. In addition, the Drug uptake in data set [1] amounted to 86.1%; in data set [2] it was 3.9%; in data set [3], 119%; in data set [4], 93.7%.

Values taken from ChEMBL document CHEMBL3526053, “Species-dependent uptake of glycylsarcosine but not oseltamivir in Pichia pastoris expressing the rat, mouse, and human intestinal peptide transporter PEPT1” (Drug Metab Dispos, 2012).
